The source of these data is ChEMBL document CHEMBL4376814, “Novel cyclin-dependent kinase 9 (CDK9) inhibitor with suppression of cancer stemness activity against non-small-cell lung cancer” (Eur J Med Chem, 2019).

Active and inactive are the calls of the source. The calls are words filed in the database; no cut-off is given here.

As a reminder, the inhibition is the relative decrease from the control value, in per cent.

For data set [1], the system named is NCI-H1299. As to the kind of experiment: Inhibition of tumorsphere formation in human H1299 cells assessed as decrease in number of spheres at 0.25 to 1 uM after 2 weeks by microscopic analysis. The format is functional, cell-based.
In data set [2] the test system is A549. Description: Induction of apoptosis in human A549 cells assessed as late apoptotic cells at 1 uM after 48 hrs by AnnexinV-FITC/PI staining-based flow cytometric analysis (reference value: 7.66%). Format: functional. On the technique in general: In flow cytometry, cells or beads pass a laser one at a time.
Data set [3] deals with Fibroblast growth factor receptor 2 (Homo sapiens), P21802 [N549H]. Description: Inhibition of recombinant human FGFR2 N549H mutant (456 to 770 residues) at 1 uM using GGEEEEYFELVKKKK as substrate measured after 40 mins in presence of [gamma33P]ATP by scintillation counting method relative to control.
The target of data set [4] is Mitogen-activated protein kinase kinase kinase kinase 1 (Homo sapiens) (UniProt Q92918). As to the kind of experiment: Inhibition of recombinant human HPK1 (1 to 346 residues) at 1 uM using myelin basic protein as substrate measured after 40 mins in presence of [gamma33P]ATP by scintillation counting method relative to control.
Data set [5] has as its system NCI-H1299. Description: Antitumour activity against human H1299 cells xenografted in Balb/c mouse assessed as inhibition of phosphorylation of RNA polymerase 2 CTD domain at Ser 5 residue at 20 to 80 mg/kg, po administered for 3 weeks by […] based light microscopic analysis. Format: functional, organism-based. In short, it runs like this:
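Tumours came from the H1299 oral-dosing xenograft run for 3 weeks. Formalin-fixed, paraffin-embedded 5-µm sections were deparaffinized and rehydrated. Primary antibodies (CDK9, cyclin T1, p-Rb Ser780, RNAPII CTD Ser5, Oct4) used at 1:100 overnight at 4 °C. Biotinylated secondary for 1 h at room temperature, then ABC-peroxidase/DAB, hematoxylin counterstain and light microscopy.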
On the technique in general: In xenograft studies the graft and the host belong to different species.

In data set [6] the target is Leucine-rich repeat serine/threonine-protein kinase 2 (Homo sapiens) (UniProt Q5S007). As to the kind of experiment: Inhibition of recombinant human LRRK2 (970 to end residues) at 1 uM using RLGRDKYKTLRQIRQ as substrate measured after 40 mins in presence of [gamma33P]ATP by scintillation counting method relative to control.
Chain of Leucine-rich repeat serine/threonine-protein kinase 2 (Homo sapiens) (Q5S007 whole entry): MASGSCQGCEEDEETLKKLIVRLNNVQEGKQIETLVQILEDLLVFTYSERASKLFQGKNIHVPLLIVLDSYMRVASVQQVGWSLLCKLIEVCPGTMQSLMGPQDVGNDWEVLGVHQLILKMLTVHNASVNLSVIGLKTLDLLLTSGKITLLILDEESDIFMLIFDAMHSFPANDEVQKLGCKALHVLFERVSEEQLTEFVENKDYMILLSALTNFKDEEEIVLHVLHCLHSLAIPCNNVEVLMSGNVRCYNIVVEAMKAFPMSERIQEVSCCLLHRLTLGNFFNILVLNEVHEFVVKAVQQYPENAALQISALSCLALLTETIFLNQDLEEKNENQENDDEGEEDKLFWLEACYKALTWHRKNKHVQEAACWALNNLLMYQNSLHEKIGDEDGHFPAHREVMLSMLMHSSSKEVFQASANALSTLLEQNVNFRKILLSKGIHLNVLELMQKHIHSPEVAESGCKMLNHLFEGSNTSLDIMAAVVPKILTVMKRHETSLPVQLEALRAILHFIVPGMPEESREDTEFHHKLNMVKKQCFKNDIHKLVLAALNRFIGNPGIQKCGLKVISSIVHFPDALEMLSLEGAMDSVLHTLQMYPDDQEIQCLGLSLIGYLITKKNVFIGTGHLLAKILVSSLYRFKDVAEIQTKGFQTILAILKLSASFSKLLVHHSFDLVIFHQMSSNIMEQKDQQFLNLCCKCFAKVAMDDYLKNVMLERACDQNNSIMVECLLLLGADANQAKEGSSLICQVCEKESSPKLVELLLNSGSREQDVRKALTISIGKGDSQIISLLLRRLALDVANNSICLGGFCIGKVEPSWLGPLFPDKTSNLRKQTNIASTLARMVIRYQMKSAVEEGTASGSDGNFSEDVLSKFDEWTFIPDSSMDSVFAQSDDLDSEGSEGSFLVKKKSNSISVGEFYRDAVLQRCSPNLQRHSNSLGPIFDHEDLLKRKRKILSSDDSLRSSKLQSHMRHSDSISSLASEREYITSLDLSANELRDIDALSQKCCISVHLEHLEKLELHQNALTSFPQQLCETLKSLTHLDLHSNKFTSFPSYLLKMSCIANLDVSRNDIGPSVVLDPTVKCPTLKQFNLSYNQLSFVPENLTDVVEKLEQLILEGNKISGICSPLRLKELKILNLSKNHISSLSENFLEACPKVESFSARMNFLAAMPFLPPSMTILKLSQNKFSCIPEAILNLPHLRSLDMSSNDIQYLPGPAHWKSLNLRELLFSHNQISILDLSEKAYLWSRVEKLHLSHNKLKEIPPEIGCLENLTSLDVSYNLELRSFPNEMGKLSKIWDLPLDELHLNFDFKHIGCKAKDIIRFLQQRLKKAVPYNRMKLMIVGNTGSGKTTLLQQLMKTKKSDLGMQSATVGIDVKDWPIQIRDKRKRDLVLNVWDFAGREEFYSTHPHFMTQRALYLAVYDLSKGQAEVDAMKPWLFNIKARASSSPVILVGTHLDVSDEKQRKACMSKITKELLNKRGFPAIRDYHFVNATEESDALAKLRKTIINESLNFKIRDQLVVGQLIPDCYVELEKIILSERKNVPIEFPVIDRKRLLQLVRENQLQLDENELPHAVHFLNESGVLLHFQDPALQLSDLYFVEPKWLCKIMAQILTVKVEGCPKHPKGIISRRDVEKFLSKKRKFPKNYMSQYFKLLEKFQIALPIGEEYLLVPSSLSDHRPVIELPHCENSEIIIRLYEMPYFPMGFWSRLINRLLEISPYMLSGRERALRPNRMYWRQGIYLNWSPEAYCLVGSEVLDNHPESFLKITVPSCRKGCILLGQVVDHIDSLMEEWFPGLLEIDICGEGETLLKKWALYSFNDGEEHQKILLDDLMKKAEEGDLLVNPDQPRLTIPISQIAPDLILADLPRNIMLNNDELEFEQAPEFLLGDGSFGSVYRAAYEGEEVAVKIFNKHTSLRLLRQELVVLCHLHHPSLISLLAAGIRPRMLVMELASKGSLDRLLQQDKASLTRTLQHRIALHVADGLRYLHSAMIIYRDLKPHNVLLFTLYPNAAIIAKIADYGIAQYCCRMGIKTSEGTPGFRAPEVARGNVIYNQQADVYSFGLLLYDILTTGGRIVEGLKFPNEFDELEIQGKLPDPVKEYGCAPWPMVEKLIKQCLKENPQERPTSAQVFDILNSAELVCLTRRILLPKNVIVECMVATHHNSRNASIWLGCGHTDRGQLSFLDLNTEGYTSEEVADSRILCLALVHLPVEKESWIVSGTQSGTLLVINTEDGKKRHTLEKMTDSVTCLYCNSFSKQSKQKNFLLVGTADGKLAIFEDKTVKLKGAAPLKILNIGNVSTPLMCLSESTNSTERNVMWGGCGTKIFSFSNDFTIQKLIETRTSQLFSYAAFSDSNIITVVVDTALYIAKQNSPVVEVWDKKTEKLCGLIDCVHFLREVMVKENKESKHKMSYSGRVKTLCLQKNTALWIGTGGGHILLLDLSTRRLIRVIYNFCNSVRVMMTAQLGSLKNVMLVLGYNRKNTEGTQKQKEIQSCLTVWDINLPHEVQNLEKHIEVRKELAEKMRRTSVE
For data set [7], the target named is SRSF protein kinase 2 (Homo sapiens) (UniProt P78362). Description: Inhibition of human SRPK2 (46 to end residues) at 1 uM using RSRSRSRSRSRSRSR as substrate measured after 40 mins in presence of [gamma33P]ATP by scintillation counting method relative to control. In short, it runs like this:
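Percent inhibition of kinase activity at a single compound concentration, measured by the outsourced Eurofins KinaseProfiler panel. Values are the mean of two independent experiments.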

Data set [8] concerns the target MAP/microtubule affinity-regulating kinase 3 (Homo sapiens) (UniProt P27448). Description: Inhibition of recombinant full-length human MARK3 at 1 uM using KKKVSRSGLYRSPSMPENLNRPR as substrate measured after 40 mins in presence of [gamma33P]ATP by scintillation counting method relative to control.
Data set [9] concerns NCI-H1299. As to the kind of experiment: Induction of apoptosis in human H1299 cells assessed as late apoptotic cells at 0.5 uM after 48 hrs by AnnexinV-FITC/PI staining-based flow cytometric analysis (reference value: 1.77%). Format: functional.
Data set [10] concerns the target Dual specificity mitogen-activated protein kinase kinase 7 (Homo sapiens) (UniProt O14733). Description: Inhibition of recombinant human MKK7 (2 to end residues) at 1 uM using unactive JNK1a1 as substrate measured after 40 mins in presence of [gamma33P]ATP by scintillation counting method relative to control.
For data set [11], the target named is Serine/threonine-protein kinase PLK1 (Homo sapiens) (UniProt P53350). As to the kind of experiment: Inhibition of full length human PLK1 at 1 uM using casein as substrate measured after 40 mins in presence of [gamma33P]ATP by scintillation counting method.
Data set [12] has as its system Homeodomain-interacting protein kinase 2 (Homo sapiens), Q9H2X6 [UNDEFINED MUTATION]. As to the kind of experiment: Inhibition of recombinant human HIPK2 I471N mutant (165 to 564 residues) at 1 uM using myelin basic protein as substrate measured after 40 mins in presence of [gamma33P]ATP by scintillation counting method relative to control.
For data set [13], the system named is NCI-H1299. Description: Downregulation of OCT4 in human H1299 cells at 0.25 to 1 uM by Western blot analysis. The format is functional, cell-based. On the technique in general: A western blot detects proteins with antibodies after separation by electrophoresis.
Data set [14] has as its target Serine/threonine-protein kinase Chk2 (Homo sapiens) (UniProt O96017). As to the kind of experiment: Inhibition of recombinant human CHK2 (5 to end residues) at 1 uM using KKKVSRSGLYRSPSMPENLNRPR as substrate measured after 40 mins in presence of [gamma33P]ATP by scintillation counting method relative to control. In short, it runs like this: (§1)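 Single-point inhibition at 1 µM was measured in the Eurofins KinaseProfiler panel. Values are the mean of two independent experiments.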

Data set [15] deals with A549. Description: Induction of apoptosis in human A549 cells assessed as increase in cleaved caspase 3 expression at 0.25 to 1 uM after 24 hrs by Western blot analysis. Format: functional, cell-based. In short, it runs like this:
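A549 or H1299 cells exposed to the indicated concentrations for 24 h. Protein extracts then immunoblotted for apoptosis-pathway proteins (Bcl2, Bim, cleaved caspase 3).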

For data set [16], the target named is Ribosomal protein S6 kinase alpha-3 (Homo sapiens) (UniProt P51812). As to the kind of experiment: Inhibition of recombinant full-length human Rsk3 at 1 uM using KKKNRTLSVA as substrate measured after 40 mins in presence of [gamma33P]ATP by scintillation counting method relative to control. An outline of the steps: as §1
Chain of Ribosomal protein S6 kinase alpha-3 (Homo sapiens) (P51812 whole entry, the tested form may be a part): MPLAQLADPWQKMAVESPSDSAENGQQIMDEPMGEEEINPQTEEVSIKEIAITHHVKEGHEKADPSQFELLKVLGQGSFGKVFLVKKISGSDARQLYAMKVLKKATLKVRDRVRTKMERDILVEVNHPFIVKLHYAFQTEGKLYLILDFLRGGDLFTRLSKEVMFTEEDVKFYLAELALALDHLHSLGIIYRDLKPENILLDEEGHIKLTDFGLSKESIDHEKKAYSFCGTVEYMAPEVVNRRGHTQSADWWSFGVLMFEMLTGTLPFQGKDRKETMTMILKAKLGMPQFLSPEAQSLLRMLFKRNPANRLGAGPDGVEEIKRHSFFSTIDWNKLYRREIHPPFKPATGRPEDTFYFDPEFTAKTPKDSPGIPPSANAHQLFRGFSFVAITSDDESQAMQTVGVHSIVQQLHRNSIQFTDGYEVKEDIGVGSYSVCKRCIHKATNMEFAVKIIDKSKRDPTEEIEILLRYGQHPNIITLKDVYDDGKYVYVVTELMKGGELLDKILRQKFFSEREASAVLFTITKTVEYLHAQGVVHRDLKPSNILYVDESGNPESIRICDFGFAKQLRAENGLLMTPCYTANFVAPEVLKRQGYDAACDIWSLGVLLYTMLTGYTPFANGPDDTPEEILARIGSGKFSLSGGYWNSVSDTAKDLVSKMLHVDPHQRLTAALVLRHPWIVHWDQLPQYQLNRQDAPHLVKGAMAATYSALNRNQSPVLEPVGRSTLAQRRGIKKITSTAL
Data set [17] has as its target Ephrin type-A receptor 7 (Homo sapiens) (UniProt Q15375). Description: Inhibition of recombinant human EphA7 (613 to 909 residues) at 1 uM using KTFCGTPEYLAPEVRREPRILSEEEQEMFRDFDYIADWC as substrate measured after 40 mins in presence of [gamma33P]ATP by scintillation counting method relative to control.
Data set [18] can be described thus: Intrinsic clearance in Beagle dog liver microsomes at 2 uM in presence of NADPH measured up to 1 hr by HPLC analysis. The format is ADME, Canis lupus familiaris, Microsome.
Data set [19] concerns the target Serine/threonine-protein kinase Nek9 (Homo sapiens) (UniProt Q8TD19). Description: Inhibition of recombinant human NEK9 (1 to 324 residues) at 1 uM using myelin basic protein as substrate measured after 40 mins in presence of [gamma33P]ATP by scintillation counting method relative to control.
Data set [20] deals with Activin receptor type-1B (Homo sapiens) (UniProt P36896). Description: Inhibition of recombinant human ALK4 (150 to end residues) at 1 uM using casein as substrate measured after 40 mins in presence of [gamma33P]ATP by scintillation counting method relative to control.
Chain of Activin receptor type-1B (Homo sapiens) (P36896 whole entry): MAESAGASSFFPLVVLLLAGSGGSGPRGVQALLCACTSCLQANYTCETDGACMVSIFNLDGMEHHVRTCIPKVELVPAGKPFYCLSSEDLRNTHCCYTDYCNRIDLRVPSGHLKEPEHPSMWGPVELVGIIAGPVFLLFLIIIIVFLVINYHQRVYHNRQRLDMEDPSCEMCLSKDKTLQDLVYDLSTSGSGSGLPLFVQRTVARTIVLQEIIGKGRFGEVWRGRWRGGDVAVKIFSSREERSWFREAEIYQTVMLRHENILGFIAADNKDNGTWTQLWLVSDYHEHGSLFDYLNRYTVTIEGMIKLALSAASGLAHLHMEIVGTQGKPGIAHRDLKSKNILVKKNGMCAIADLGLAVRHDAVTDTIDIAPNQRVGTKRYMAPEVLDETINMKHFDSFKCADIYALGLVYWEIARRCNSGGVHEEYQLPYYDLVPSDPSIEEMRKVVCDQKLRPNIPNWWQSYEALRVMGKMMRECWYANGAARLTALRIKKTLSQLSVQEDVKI
Data set [21] deals with NCI-H1299. As to the kind of experiment: Antitumour activity against human H1299 cells xenografted in Balb/c mouse assessed as inhibition of tumour growth at 20 mg/kg, po administered for 21 days by digital caliper method relative to control. Format: functional. To be noted: 504 h, read-out: TGI. In short, it runs like this: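 Female nude mice, 6-8 weeks old, injected subcutaneously with 1×10^6 H1299 cells (100 µL of a 1×10^7/mL suspension in serum-free medium). At 100-120 mm3, randomized into groups of 5. Dosed orally each day for 21 days with drug dissolved in DMSO, or with vehicle. Caliper measurements and body weight taken every other day. Volume = short²×long×0.5. Growth inhibition based on change in volume relative to vehicle. Tumours weighed at the end.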

Chain of MAP/microtubule affinity-regulating kinase 3 (Homo sapiens) (P27448 whole entry, looked up): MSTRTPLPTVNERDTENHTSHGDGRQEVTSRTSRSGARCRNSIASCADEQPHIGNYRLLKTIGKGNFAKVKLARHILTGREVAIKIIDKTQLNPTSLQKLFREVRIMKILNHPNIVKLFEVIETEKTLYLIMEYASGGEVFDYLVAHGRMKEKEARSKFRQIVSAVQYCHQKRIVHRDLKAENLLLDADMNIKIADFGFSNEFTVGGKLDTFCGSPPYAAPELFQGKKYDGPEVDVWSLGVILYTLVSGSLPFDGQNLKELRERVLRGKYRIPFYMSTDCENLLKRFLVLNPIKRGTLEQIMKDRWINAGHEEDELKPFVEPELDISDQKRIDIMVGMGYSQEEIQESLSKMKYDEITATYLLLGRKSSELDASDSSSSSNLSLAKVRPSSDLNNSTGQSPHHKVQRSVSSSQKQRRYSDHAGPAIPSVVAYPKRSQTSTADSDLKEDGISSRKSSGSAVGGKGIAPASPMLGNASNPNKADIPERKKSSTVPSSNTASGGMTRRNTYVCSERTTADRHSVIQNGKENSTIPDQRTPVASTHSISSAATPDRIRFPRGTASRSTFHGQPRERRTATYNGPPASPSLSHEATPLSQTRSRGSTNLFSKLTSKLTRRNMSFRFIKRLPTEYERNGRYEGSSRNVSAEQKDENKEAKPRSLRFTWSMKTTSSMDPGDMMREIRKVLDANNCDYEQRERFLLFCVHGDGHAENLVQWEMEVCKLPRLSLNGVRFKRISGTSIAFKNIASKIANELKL
Chain of Serine/threonine-protein kinase Chk2 (Homo sapiens) (O96017 whole entry): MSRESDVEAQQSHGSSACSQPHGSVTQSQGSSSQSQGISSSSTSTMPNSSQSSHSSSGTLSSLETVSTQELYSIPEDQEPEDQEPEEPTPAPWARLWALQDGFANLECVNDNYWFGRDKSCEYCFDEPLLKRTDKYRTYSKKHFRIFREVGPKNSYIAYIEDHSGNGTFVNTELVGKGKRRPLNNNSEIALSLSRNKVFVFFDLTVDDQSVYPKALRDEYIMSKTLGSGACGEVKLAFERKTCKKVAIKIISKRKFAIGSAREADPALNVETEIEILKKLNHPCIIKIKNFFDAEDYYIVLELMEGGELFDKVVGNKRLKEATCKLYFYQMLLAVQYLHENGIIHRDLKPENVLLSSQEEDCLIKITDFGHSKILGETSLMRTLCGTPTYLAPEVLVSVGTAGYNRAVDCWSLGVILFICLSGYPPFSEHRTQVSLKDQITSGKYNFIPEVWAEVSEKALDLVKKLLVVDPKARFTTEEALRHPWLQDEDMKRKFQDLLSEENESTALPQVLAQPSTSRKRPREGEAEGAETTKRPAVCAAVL

On to `CN(C)C(=O)c1cc2cnc(Nc3ccc(NC(=O)CCCCCCCN=C=S)cc3)nc2n1C1CCCC1`, for which, in the data set on NCI-H1299 [1], the inhibition entry was “Active”. Further, the Activity amounted to 16.4% with A549 [2] and 3.64% with NCI-H1299 [9]. Besides, the inhibition came to 76% in [3]; 85% in data set [4]; 8% in [6]; 4% in [7]; 43% in data set [8]; 35% in data set [10]. The inhibition in [11] was -2%; in [12] it was 7%; in [14] it was 32%; in [16], 12%; in data set [17] it was 6%; in [19] it was 41%. Besides, the inhibition in data set [20] is 3%. Further, the result in the data set with NCI-H1299 [5], in the data set on NCI-H1299 [13] and with A549 [15] was Active. For the same compound, in data set [18], the CLH is 87 µL/min/mg. The inhibition in vivo at 20 mg/kg in the data set on NCI-H1299 [21] was determined as 62%.
